High-throughput results deposited in PubChem by several laboratories.
APP 5'UTR act: APP 5'UTR luciferase reporter activation; SH-SY5Y APP 5'UTR luciferase reporter, luminescence; zero percent = DMSO vehicle wells; activation, % at 2 µM; 190,000 tested, 1% active; AID 1276;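 active = activation above a set limit, based on mean plus 3 SD of controls, cut at about 140% in these data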
STAT1 inh-1: inhibitors of IFN-gamma induced STAT1 signaling; 200,000 tested, 0.35% active; inhibition, % at 5.5 µM; AID 920; NIH 3T3 STAT1-luciferase reporter, luminescence;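 active = inhibition above a set limit, the mean inhibition across all tested compounds plus 3 SD, cut at about 34% in these data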;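 also: 0% = IFN-gamma with DMSO and 100% = IFN-gamma with 300 µM nifuroxazide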
STAT1 act-1: activators of IFN-gamma induced STAT1 signaling; NIH 3T3 STAT1-luciferase reporter, luminescence; 100% = IFN-gamma alone, no compound; activation (% of control), % at 5.5 µM; 200,000 tested, 2.6% active;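 active = activation above the screen-wide mean activation plus 3 SD, cut at about 130% in these data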;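 also: raw ratio to IFN-gamma control signal so 100% means no change and 0% no light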
STAT3 act-1: activators of IL-6 induced STAT3 signaling | U3A cells, IL-6 STAT3-luciferase reporter, luminescence; 100% = signal with IL-6 EC80 alone | 190,000 tested, 0.91% active | AID 871 | activation (% of control), % at 5.6 µM;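 active = activation above the screen-wide mean of compound activation plus 3 SD, cut at about 130% in these data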;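 also: 0% = background luminescence of wells with medium and substrate only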
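Material: human STAT1-deficient U3A cells with stable STAT3-luciferase reporter / Probe or stimulus: IL-6 stimulus at 33 ng/mL final / Schedule: 1 h compound pre-exposure, 6 h IL-6 stimulation, 37 °C / Technique: luminescence / Read-out basis: percent of IL-6-only median luminescence / Control set: IL-6-only high control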
NF-kB expr up: compounds increasing NF-kB expression in human neuronal cells. fold change at 12.5 µM. 190,000 tested, 1.6% active. NF-kB reporter expression; active compounds read high; in the data active = fold change above about 3.3
STAT3 inh: reduces IL-6 driven STAT3 reporter signal; U3A cells, IL-6 STAT3-luciferase reporter, luminescence; host cell line lacks STAT1; inhibition, % at 5.5 µM; 190,000 tested, 0.89% active; AID 862;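 active = inhibition above the mean inhibition across all screened compounds plus 3 SD, cut at about 44% in these data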;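 also: 0% = DMSO only wells and 100% = 100 µM nifuroxazide control wells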
STAT3 act-2: confirmation of STAT3 signaling activators | 1,200 tested, 64% active | U3A STAT3-luciferase reporter, IL-6 potentiation, luminescence; U3A cells lack STAT1; 100 means same as IL-6 alone | shares compounds with STAT3 act-1 | potentiation (% of control), % at 5.7 µM;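 active = percent activation of the STAT3 luciferase reporter above a set limit taken from the earlier primary screen, cut at about 130% in these data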;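 also: 0% = background signal of medium plus substrate and 100% = median of IL-6 with DMSO wells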
NFkB act STAT3ct: activates NF-kappaB, counter-screen to STAT3 activators; shares compounds with STAT3 act-1; human cells, NF-kappaB reporter activation; activation (% of control), % at 5.7 µM; 1,200 tested, 11% active; AID 1309; in the data active = activation above about 120%;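 also: reporter induced by TNF-alpha stimulation; 100% = median of stimulated DMSO wells and 0% = no signal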
STAT1 act-2: STAT1 activation in STAT3 activator counter-screen; NIH 3T3 STAT1-luciferase reporter, IFN-gamma, luminescence; shares compounds with STAT3 act-1; AID 1318; activation (% of control), % at 5.7 µM; 1,200 tested, 13% active;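 active = activation above the solvent-only control well mean plus 3 SD, set per screening run, cut at about 120% in these data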;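 also: 100% = IFN-gamma with DMSO median signal so 100% means no change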
STAT1 inh-2: STAT1 inhibition, confirmation assay. 200 tested, 55% active. inhibition, % at 5.5 µM. shares compounds with STAT1 inh-1. AID 1263. NIH 3T3 STAT1-luciferase reporter, IFN-gamma, luminescence;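 active = triplicate mean inhibition exceeding the hit cutoff computed for the primary STAT1 screen, cut at about 35% in these data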;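 also: 0% = DMSO with IFN-gamma and 100% = 300 µM nifuroxazide with IFN-gamma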
NFkB inh STAT1ct: inhibits NF-kappaB, counter-screen to STAT1 inhibitors | shares compounds with STAT1 inh-1 | HEK293T NF-kB luciferase reporter, TNF-alpha induced, luminescence | inhibition, % at 5.7 µM | 200 tested, 30% active | AID 1303;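 active = inhibition above the mean of solvent-only control wells plus 3 SD of those wells, cut at about 15% in these data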;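 also: 0% = DMSO with TNF-alpha and 100% = MG-132 control with TNF-alpha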
STAT3 inh STAT1c: STAT3 inhibition in STAT1 inhibitor counter-screen; AID 1310; inhibition, % at 5.7 µM; 200 tested, 20% active; U3A cells, IL-6 STAT3 luciferase reporter, luminescence; cells lacking STAT1; shares compounds with STAT1 inh-1;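 active = inhibition above the mean of solvent-only control wells plus 3 SD, set per campaign, cut at about 25% in these data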;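 also: 0% = IL-6 plus DMSO and 100% = IL-6 plus nifuroxazide control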
An asterisk follows results filed as active. In the library only some 5.1% were active in any assay of this set; here they are far more common.

Screening COc1ccc(NC(=O)c2cc(-c3cccs3)on2)cc1OC returned APP 5'UTR act 15, STAT1 inh-1 -9, STAT1 act-1 109, STAT3 act-1 94, NF-kB expr up 1.5 and STAT3 inh 11.
Screening COc1ccccc1Nc1nc(-c2c(C)nc3ncccn23)cs1 returned APP 5'UTR act -3, STAT1 inh-1 39*, STAT1 act-1 62, STAT3 act-1 68, NF-kB expr up 0.97, STAT3 inh 40, STAT1 inh-2 36*, NFkB inh STAT1ct 5 and STAT3 inh STAT1c 30*.
Screening N#CC(C#N)=C(Nc1ccc(F)cc1)SCc1cccc(Br)c1 returned APP 5'UTR act -1, STAT1 inh-1 39*, STAT1 act-1 65, STAT3 act-1 72, NF-kB expr up 0.5, STAT3 inh 33, STAT1 inh-2 52*, NFkB inh STAT1ct 16* and STAT3 inh STAT1c 43*.
O=C(/C=C/c1cn(-c2ccccc2)nc1-c1cccnc1)N1CCCC1 was read as APP 5'UTR act -19, STAT1 inh-1 71*, STAT1 act-1 34, STAT3 act-1 83, NF-kB expr up 0.69, STAT3 inh 26, STAT1 inh-2 55*, NFkB inh STAT1ct 37* and STAT3 inh STAT1c 33*.
`COc1ccc(N2CCN(C(=O)NC3CC(=O)N(c4ccc(OC)cc4)C3)CC2)cc1` (stereo not drawn) gave APP 5'UTR act 2, STAT1 inh-1 -1, STAT1 act-1 100, STAT3 act-1 101, NF-kB expr up 0.95 and STAT3 inh 6.
Cc1ccccc1OCc1nc(-c2ccc(Br)o2)no1 was read as APP 5'UTR act 17, STAT1 inh-1 -12, STAT1 act-1 111, STAT3 act-1 98, NF-kB expr up 1.6 and STAT3 inh 12.
Screening CC(C)C(=O)Nc1ccc(-c2nc3ccccc3c(=O)o2)cc1 returned APP 5'UTR act 6, STAT1 inh-1 38*, STAT1 act-1 64, STAT3 act-1 86, NF-kB expr up 0.77, STAT3 inh 21, STAT1 inh-2 19, NFkB inh STAT1ct 14 and STAT3 inh STAT1c 2.
`Cc1ccc(CNC(=O)CSc2nc3ccccc3c3nc(C)nn23)cc1` gave APP 5'UTR act -10, STAT1 inh-1 -6, STAT1 act-1 106, STAT3 act-1 98, NF-kB expr up 1.1 and STAT3 inh 3.
For COc1ccccc1C1c2[nH]c3ccccc3c2CCN1Cc1cnc(C)s1 (stereo not drawn) the results were APP 5'UTR act 2, STAT1 inh-1 54*, STAT1 act-1 49, STAT3 act-1 146*, NF-kB expr up 0.89, STAT3 inh -46, STAT3 act-2 176*, NFkB act STAT3ct 106, STAT1 act-2 95, STAT1 inh-2 32, NFkB inh STAT1ct 6 and STAT3 inh STAT1c -53.
Screening Cc1oc2c(c1C(=O)NCc1cccnc1)C(=O)c1ccccc1C2=O returned APP 5'UTR act -95, STAT1 inh-1 90*, STAT1 act-1 18, NF-kB expr up 0.15, STAT1 inh-2 98*, NFkB inh STAT1ct 74* and STAT3 inh STAT1c 65*.
For COc1ccccc1-c1cc(C(F)(F)F)nc(S(=O)(=O)CCCC(=O)Nc2cccnc2Cl)n1 the results were APP 5'UTR act -27, STAT1 inh-1 43*, STAT1 act-1 59, STAT3 act-1 96, NF-kB expr up 0.97, STAT3 inh 8, STAT1 inh-2 41*, NFkB inh STAT1ct -7 and STAT3 inh STAT1c 4.
O=C(c1nc2ccccn2c1CN1CCC(Cc2ccccc2)CC1)N1CCCC1 was read as APP 5'UTR act 0, STAT1 inh-1 -1, STAT1 act-1 100, STAT3 act-1 104, NF-kB expr up 0.98 and STAT3 inh 7.
Screening CCOC(=O)N1CCN(C(=O)CCn2c(=S)[nH]c3ccsc3c2=O)CC1 returned APP 5'UTR act -2, STAT1 inh-1 48*, STAT1 act-1 55, STAT3 act-1 91, NF-kB expr up 0.89, STAT3 inh 13, STAT1 inh-2 19, NFkB inh STAT1ct -4 and STAT3 inh STAT1c -1.
Screening CCn1c(O)c(/C=N/NC(=O)c2ccncc2)c(=O)n(CC)c1=S returned APP 5'UTR act 16, STAT1 inh-1 61*, STAT1 act-1 45, STAT3 act-1 95, NF-kB expr up 1.1, STAT3 inh 8, STAT1 inh-2 60*, NFkB inh STAT1ct 1 and STAT3 inh STAT1c -46.
Cc1cc(O)ccc1N1C(=O)c2cccc3cc([N+](=O)[O-])cc(c23)C1=O was read as APP 5'UTR act 6, STAT1 inh-1 46*, STAT1 act-1 56, STAT3 act-1 87, NF-kB expr up 1.4, STAT3 inh 17, STAT1 inh-2 30, NFkB inh STAT1ct 0 and STAT3 inh STAT1c 9.
Screening CC1=NN(C(=O)c2cccc(Cn3nc(C)c([N+](=O)[O-])c3C)c2)C(O)(C(F)(F)F)C1 (stereo not drawn) returned APP 5'UTR act 5, STAT1 inh-1 6, STAT1 act-1 95, STAT3 act-1 107, NF-kB expr up 1.2 and STAT3 inh -2.
COc1ccc(-n2c(-c3ccc(Br)cc3)c[n+]3c2CCCCC3)cc1 was read as APP 5'UTR act 0, STAT1 inh-1 40*, STAT1 act-1 62, STAT3 act-1 78, NF-kB expr up 0.75, STAT3 inh 27, STAT1 inh-2 32, NFkB inh STAT1ct -5 and STAT3 inh STAT1c 22.
Screening Cc1ccc(-n2nnc(-c3nccs3)n2)cc1 returned APP 5'UTR act 118, STAT1 inh-1 83*, STAT1 act-1 24, NF-kB expr up 2.5, STAT1 inh-2 49*, NFkB inh STAT1ct 76* and STAT3 inh STAT1c 85*.
COc1ccc(-c2nnc3n2N=C(C)CS3)cc1 was read as APP 5'UTR act -4, STAT1 inh-1 4, STAT1 act-1 96, STAT3 act-1 93, NF-kB expr up 1.2 and STAT3 inh 13.
